Entries after “also recorded” stand apart in the source; their conditions may differ. Like-named read-outs stand apart in the source and are kept apart here.
Tests used:
5-HT1AR [1] = target: T1, 5-HT1AR (Homo sapiens, UniProt P08908); assay: PDSP radioligand binding, 5-HT1AR; details: [3H]8-OH-DPAT
T1 sequence (P08908 1-422): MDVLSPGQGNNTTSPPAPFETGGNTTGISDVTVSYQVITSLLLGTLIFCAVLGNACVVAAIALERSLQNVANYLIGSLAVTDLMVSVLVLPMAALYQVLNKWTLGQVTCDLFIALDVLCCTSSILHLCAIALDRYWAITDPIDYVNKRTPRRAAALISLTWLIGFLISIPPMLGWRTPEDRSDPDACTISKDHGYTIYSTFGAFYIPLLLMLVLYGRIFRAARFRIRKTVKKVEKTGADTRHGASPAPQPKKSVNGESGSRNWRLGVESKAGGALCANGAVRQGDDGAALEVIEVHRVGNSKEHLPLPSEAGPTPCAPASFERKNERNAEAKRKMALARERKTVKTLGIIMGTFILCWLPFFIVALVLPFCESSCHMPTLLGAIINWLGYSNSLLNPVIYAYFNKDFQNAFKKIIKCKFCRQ
Procedure, shortened: (§1)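 Radioligand competition binding run by NIMH-PDSP. Radioligands: [3H]8-OH-DPAT (5-HT1AR), [3H]Ketanserin (5-HT2AR), [3H]LSD (5-HT2BR), [3H]SCH23390 (D1R, D5R), [3H]N-Methylspiperone (D2R, D3R, D4R). […] Ki given as mean ± SEM of at least 3 independent assays, each in triplicate.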

5-HT2CR = target: T2, 5-HT2CR (Homo sapiens, UniProt P28335); assay: PDSP radioligand binding, 5-HT2CR
T2 sequence (P28335 33-458): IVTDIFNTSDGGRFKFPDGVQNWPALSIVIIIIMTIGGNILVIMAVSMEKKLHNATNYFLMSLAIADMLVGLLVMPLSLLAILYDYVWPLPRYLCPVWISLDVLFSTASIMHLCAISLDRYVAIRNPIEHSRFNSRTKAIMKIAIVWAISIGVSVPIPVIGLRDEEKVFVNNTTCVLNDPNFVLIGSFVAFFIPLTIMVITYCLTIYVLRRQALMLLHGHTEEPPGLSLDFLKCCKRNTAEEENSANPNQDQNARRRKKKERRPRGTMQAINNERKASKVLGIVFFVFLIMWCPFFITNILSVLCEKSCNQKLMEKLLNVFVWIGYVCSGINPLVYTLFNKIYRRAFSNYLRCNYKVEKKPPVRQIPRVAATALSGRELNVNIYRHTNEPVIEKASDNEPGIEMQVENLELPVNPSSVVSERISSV

5-HT7R [2] = target: T3, 5-HT7R (Homo sapiens, UniProt P34969); assay: PDSP radioligand binding, 5-HT7R
SERT [3] = target: T4, SERT (Homo sapiens, UniProt P31645); assay: PDSP radioligand binding, SERT; details: for Binding, SERT: inhibition threshold class: [3H]Citalopram, 10 μM concentration
D1R = D1R (Homo sapiens, UniProt P21728); assay: PDSP radioligand binding, D1; details: for inhibition at 10 µM: read-out: Binding, D1: inhibition threshold class
Procedure, shortened: as §1

D2R = D2R (Homo sapiens, UniProt P14416); assay: PDSP radioligand binding, D2
Procedure, shortened: as §1

D3R = D3R (Homo sapiens, UniProt P35462); assay: PDSP radioligand binding, D3; details: for Ki: Binding affinity constant Ki, D3, [3H]N-Methylspiperone
Procedure, shortened: as §1

D4R = target: T5, D4R (Homo sapiens, UniProt P21917); assay: PDSP radioligand binding, D4
T5 sequence (P21917 1-419): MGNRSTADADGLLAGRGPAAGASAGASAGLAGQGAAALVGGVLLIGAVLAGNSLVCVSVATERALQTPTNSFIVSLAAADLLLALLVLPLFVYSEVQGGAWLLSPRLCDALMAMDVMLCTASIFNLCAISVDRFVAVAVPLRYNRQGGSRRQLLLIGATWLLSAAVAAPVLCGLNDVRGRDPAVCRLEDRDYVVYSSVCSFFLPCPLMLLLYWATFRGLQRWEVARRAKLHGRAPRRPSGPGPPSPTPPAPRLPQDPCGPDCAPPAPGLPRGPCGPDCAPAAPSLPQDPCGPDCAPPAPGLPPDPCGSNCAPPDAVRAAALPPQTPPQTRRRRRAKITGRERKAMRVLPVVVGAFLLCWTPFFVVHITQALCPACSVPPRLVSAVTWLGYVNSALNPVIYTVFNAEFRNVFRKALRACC
Procedure, shortened: as §1

D5R = D5R (Homo sapiens, UniProt P21918); assay: PDSP radioligand binding, D5; details: for inhibition at 10 µM: read-out: Binding, D5: inhibition threshold class
Procedure, shortened: as §1

NET = NET (Homo sapiens, UniProt P23975); assay: PDSP radioligand binding, NET; details: for Binding, NET: inhibition threshold class: [3H]Nisoxetine, 10 μM concentration
DAT = DAT (Homo sapiens, UniProt Q01959); assay: PDSP radioligand binding, DAT; details: for Binding, DAT: inhibition threshold class: [3H]WIN35428, 10 μM concentration
h5-HT7A [4] = target: T6, h5-HT7A (Homo sapiens, UniProt P34969); assay: HEK-5-HT7A / cAMP functional assay; type: cell-based; details: agonist mode
5-HT7R [5] = target: T3, 5-HT7R; assay: GPCR Tango assay, β-arrestin recruitment; type: cell-based
5-HT2AR = 5-HT2AR (Homo sapiens, UniProt P28223); assay: PDSP radioligand binding, 5-HT2AR; details: [3H]Ketanserin
Procedure, shortened: as §1

5-HT2BR = 5-HT2BR (Homo sapiens, UniProt P41595); assay: PDSP radioligand binding, 5-HT2BR; details: [3H]LSD
Procedure, shortened: as §1

[6] = Configurational stability of separated enantiomers; type: physicochemical; details: after chiral HPLC separation
SERT [7] = target: T4, SERT; details: 10 μM concentration; cited from earlier work
5-HT1AR [8] = target: T1, 5-HT1AR; details: read-out: Binding affinity constant Ki, 5-HT1AR; cited from earlier work
5-HT7R [9] = target: T3, 5-HT7R; details: read-out: Binding affinity constant Ki, 5-HT7R; Table 1; cited from earlier work
h5-HT7A [10] = target: T6, h5-HT7A; details: cited from earlier work
5-HT7R [11] = target: T3, 5-HT7R; details: cited from earlier work
[12] = Binding affinity constant Ki, 5-HT1AR
[13] = mean ± SEM, min 3 assays in triplicate
[14] = [3H]SCH23390, 10 μM concentration

T4 sequence (P31645 whole entry, species assumed): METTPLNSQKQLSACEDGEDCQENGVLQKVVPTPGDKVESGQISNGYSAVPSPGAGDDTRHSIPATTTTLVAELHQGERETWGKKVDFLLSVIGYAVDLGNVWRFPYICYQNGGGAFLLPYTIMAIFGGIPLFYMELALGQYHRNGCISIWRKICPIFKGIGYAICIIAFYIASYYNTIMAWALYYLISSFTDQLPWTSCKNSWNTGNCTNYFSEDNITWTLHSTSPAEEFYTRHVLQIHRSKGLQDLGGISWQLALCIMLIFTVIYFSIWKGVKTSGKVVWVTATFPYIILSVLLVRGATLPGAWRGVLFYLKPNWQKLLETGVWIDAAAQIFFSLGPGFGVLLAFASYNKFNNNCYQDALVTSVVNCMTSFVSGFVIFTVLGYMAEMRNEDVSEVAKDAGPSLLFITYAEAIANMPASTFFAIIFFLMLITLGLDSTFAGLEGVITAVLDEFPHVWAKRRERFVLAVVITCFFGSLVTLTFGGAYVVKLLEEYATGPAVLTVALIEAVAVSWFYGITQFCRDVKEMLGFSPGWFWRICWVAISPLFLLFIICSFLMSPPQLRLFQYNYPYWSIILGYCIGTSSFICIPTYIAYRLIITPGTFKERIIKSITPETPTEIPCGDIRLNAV
Chain of D2R (P14416 whole entry): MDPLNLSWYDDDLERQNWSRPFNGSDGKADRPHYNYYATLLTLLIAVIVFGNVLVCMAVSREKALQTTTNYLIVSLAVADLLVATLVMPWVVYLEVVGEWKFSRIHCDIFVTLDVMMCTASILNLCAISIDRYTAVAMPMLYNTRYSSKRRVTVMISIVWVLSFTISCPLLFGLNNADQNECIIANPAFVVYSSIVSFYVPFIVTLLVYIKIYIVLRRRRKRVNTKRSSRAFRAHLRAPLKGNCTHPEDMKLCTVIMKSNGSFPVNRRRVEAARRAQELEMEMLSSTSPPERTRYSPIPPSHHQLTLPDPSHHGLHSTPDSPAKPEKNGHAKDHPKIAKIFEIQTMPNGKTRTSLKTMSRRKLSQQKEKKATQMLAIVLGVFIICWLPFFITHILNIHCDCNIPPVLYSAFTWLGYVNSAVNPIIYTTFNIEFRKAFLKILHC
Chain of NET (P23975 whole entry): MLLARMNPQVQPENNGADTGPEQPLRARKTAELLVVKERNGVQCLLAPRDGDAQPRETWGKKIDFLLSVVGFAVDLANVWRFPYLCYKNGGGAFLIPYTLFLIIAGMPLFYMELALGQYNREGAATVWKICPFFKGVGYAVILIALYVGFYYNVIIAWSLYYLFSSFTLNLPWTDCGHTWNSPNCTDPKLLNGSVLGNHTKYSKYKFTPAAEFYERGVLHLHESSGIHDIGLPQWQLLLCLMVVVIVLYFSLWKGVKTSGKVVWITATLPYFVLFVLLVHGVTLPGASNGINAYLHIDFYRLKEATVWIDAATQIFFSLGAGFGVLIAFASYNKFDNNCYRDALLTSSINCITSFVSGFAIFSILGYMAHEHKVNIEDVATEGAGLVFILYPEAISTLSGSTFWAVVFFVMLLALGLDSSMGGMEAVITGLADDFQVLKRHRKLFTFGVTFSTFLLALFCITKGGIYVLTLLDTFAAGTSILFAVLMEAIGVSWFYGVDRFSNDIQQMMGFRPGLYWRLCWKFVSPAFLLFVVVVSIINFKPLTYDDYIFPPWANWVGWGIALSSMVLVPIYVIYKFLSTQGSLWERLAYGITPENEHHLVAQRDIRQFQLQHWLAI
T6 sequence (P34969 1-445 isoform P34969-2): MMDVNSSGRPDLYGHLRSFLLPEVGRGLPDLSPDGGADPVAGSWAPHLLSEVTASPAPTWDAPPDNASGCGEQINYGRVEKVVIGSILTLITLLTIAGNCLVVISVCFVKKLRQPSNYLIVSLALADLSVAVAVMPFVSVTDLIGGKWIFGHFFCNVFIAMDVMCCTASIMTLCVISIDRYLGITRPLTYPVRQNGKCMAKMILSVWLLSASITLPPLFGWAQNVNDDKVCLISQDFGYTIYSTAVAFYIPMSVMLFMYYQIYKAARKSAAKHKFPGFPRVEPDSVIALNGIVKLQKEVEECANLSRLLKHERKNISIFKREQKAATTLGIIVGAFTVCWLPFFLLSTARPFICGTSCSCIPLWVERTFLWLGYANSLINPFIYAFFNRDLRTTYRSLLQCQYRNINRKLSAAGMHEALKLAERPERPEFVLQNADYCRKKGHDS
Chain of 5-HT2BR (P41595 whole entry): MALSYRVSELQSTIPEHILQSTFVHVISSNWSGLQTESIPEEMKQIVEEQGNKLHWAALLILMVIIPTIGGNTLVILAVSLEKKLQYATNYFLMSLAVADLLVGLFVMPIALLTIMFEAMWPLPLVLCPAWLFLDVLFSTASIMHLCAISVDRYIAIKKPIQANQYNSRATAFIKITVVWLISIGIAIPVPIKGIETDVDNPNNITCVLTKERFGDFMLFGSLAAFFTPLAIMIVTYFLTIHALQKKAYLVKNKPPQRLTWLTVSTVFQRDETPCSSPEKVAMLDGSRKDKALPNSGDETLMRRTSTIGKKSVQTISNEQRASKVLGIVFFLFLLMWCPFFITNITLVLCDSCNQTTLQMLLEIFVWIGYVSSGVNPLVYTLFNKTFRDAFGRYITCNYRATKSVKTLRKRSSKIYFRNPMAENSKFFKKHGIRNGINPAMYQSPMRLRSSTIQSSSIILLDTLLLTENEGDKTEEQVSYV
Chain of DAT (Q01959 whole entry, species assumed): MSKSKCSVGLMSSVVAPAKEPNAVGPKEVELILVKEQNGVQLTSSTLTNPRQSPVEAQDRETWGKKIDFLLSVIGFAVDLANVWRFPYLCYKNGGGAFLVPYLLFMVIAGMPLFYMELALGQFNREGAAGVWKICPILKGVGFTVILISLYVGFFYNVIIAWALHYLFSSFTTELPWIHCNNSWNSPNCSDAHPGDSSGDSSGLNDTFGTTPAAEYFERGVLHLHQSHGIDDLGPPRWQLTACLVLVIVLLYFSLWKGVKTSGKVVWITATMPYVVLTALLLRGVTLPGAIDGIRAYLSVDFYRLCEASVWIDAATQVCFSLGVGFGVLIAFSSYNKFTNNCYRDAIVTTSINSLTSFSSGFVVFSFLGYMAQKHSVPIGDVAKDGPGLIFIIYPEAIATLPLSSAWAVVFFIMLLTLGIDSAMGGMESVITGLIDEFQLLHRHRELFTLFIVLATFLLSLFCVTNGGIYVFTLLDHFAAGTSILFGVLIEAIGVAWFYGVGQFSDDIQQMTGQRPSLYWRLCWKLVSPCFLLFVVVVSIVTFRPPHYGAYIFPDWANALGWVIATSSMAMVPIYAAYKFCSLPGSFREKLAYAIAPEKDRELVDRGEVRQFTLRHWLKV
Chain of D5R (P21918 whole entry): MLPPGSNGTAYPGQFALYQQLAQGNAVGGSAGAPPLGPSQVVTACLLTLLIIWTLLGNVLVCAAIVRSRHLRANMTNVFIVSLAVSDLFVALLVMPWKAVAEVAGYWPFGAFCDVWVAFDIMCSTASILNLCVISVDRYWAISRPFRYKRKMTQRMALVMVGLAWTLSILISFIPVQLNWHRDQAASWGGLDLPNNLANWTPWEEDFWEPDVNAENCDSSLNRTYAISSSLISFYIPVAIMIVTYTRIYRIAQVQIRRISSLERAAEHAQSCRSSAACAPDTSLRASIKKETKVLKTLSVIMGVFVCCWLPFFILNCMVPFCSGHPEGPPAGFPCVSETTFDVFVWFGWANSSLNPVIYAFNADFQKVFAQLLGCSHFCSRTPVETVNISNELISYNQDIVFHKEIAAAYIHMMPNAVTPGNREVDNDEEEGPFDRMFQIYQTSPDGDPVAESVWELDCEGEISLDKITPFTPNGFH
T3 sequence (P34969 whole entry): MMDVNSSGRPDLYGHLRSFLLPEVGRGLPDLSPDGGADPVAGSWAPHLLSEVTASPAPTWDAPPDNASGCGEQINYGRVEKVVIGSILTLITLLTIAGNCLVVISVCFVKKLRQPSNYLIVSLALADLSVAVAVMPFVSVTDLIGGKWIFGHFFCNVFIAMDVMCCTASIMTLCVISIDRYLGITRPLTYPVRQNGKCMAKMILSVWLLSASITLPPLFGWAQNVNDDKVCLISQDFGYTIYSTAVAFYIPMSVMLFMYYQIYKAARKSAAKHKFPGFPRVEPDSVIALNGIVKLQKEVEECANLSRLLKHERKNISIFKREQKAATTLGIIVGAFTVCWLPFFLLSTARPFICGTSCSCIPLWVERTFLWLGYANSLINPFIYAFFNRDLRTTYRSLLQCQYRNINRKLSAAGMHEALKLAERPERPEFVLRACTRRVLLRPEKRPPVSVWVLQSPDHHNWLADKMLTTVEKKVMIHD
Chain of 5-HT2AR (P28223 whole entry): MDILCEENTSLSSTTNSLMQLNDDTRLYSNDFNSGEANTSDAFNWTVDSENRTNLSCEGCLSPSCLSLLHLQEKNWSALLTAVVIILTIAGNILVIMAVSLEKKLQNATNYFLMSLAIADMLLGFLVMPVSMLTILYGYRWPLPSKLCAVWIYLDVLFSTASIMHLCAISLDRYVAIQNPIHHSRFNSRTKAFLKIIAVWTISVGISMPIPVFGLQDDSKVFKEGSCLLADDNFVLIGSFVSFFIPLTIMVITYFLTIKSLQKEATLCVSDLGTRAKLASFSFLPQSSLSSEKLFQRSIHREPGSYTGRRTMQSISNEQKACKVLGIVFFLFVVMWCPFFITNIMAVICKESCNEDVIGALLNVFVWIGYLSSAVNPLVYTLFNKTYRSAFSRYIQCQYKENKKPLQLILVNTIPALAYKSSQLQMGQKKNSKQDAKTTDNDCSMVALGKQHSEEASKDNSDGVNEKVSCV

CCOC(=O)C1(CCN2CCc3ccccc3C2)Cc2cc(Cl)ccc2C1=O (stereo not drawn) [Compound 3, ethyl 5-chloro-2-(2-(3,4-dihydroisoquinolin-2(1H)-yl)ethyl)-1-oxo-2,3-dihydro-1H-indene-2-carboxylate]
Ki (5-HT1AR [1]; [12]): 52 nM
Ki (5-HT2CR): 885 nM
Ki (5-HT7R [2]): 3.39 nM
Binding, SERT: inhibition threshold class (SERT [3]): MT (Missed threshold of 50% inhibition at 10 μM concentration)
inhibition at 10 µM (D1R): < 50%
Ki (D2R): 747 nM
Ki (D3R): 134 nM
inhibition at 10 µM (D4R; read-out: Binding, D4: inhibition threshold class): < 50%
inhibition at 10 µM (D5R): < 50%
Binding, NET: inhibition threshold class (NET): MT (Missed threshold of 50% inhibition at 10 μM concentration)
Binding, DAT: inhibition threshold class (DAT): MT (Missed threshold of 50% inhibition at 10 μM concentration)

NCCc1c[nH]c2ccc(O)cc12 [Compound 5-HT, Serotonin, reference compound]
cAMP Hill (h5-HT7A [4]): 1.0±0.1
β-arrestin Hill (5-HT7R [5]; agonist mode, Tango): 3.4±0.4

CC1(CCN2CCc3ccccc3C2)Cc2cc(Cl)ccc2C1=O (stereo not drawn) [Compound 2, 5-chloro-2-(2-(3,4-dihydroisoquinolin-2(1H)-yl)ethyl)-2-methyl-2,3-dihydro-1H-inden-1-one]
Ki (5-HT1AR [1]; [12]): 1720 nM
Ki (5-HT2AR; Binding affinity constant Ki, 5-HT2AR): 904 nM
Ki (5-HT2BR; Binding affinity constant Ki, 5-HT2BR): 174 nM
Ki (5-HT2CR; Binding affinity constant Ki, 5-HT2CR, [3H]Mesulergine): 1740 nM
Fold higher affinity at the 5-HT7R than clozapine (5-HT7R [2]): 2 fold
Fold lower affinity at the 5-HT7R than AS 19 (5-HT7R [2]): about 4 fold
Ki (5-HT7R [2]): 2.24 nM
inhibition at 10 µM (SERT [3]; read-out: Binding, SERT: inhibition threshold class): < 50%
inhibition at 10 µM (D1R): < 50%
Ki (D2R): 1230 nM
Ki (D3R): 185 nM
Ki (D4R; Binding affinity constant Ki, D4, [3H]N-Methylspiperone): 1220 nM
inhibition at 10 µM (D5R): < 50%
inhibition at 10 µM (NET; read-out: Binding, NET: inhibition threshold class): < 50%
inhibition at 10 µM (DAT; read-out: Binding, DAT: inhibition threshold class): < 50%

O=C1c2ccc(Cl)cc2CC1CCN1CCc2ccccc2C1 (stereo not drawn) [Compound 1c, 5-chloro-2-(2-(3,4-dihydroisoquinolin-2(1H)-yl)ethyl)-2,3-dihydro-1H-inden-1-one]
Racemization of separated enantiomers [6]: racemizes readily; also recorded: quickly reverted to the racemic mixture in a matter of hours
Binding, SERT: inhibition threshold class (SERT [7]): MT (Missed threshold of 50% inhibition at 10 μM concentration)

Cc1nn(C)c(C)c1-c1cccc2c1CC[C@H](N(C)C)C2 [AS-19]
Ki (5-HT1AR [8]): 89.7 nM
Ki (5-HT7R [9]): 0.6 nM

Clc1ccc(-c2n[nH]c3c2CCNCC3)cc1 [Compound 7, 3-(4-chlorophenyl)-1,4,5,6,7,8-hexahydropyrazolo[3,4-d]azepine]
Ki (5-HT1AR [8]): > 10000 nM
cAMP Emax % (h5-HT7A [10]): 94.7%
cAMP pEC50 (h5-HT7A [10]): 5.1±0.1
EC50 (h5-HT7A [10]; read-out: cAMP EC50): 7790 nM
β-arrestin Emax % (5-HT7R [11]): 62.7%
β-arrestin pEC50 (5-HT7R [11]): 6.8±0.2

CC1(CCN2CCc3ccccc3C2)Cc2cc(Cl)ccc2C1=O (single isomer, unassigned; (-)) [Compound 2a, (−)-5-chloro-2-(2-(3,4-dihydroisoquinolin-2(1H)-yl)ethyl)-2-methyl-2,3-dihydro-1H-inden-1-one]
Binding affinity constant pKi ± SEM, 5-HT1AR (5-HT1AR [1]; [13]): 7.06±0.07
Ki (5-HT1AR [1]; read-out: Binding affinity constant Ki, 5-HT1AR): 86.3 nM
Binding affinity constant pKi ± SEM, 5-HT2AR (5-HT2AR; [13]): 6.08 ± 0.06
Ki (5-HT2AR; read-out: Binding affinity constant Ki, 5-HT2AR): 834 nM
Binding affinity constant pKi ± SEM, 5-HT2BR (5-HT2BR; [13]): 6.48 ± 0.04
Ki (5-HT2BR; read-out: Binding affinity constant Ki, 5-HT2BR): 329 nM
Binding, 5-HT2CR: inhibition threshold class (5-HT2CR; 10 μM concentration): MT (Missed threshold of 50% inhibition at 10 μM concentration)
Selectivity for 5-HT7R over 5-HT1AR (5-HT7R [2]): ~72 fold
Binding affinity constant pKi ± SEM, 5-HT7R (5-HT7R [2]; Table 1, [3H]LSD, mean ± SEM, min 3 assays in triplicate): 8.94 ± 0.06
5-HT7 Receptor Binding pKi (5-HT7R [2]; Table 3): 8.7 ± 0.1
Ki (5-HT7R [2]; read-out: 5-HT7 Receptor Binding Ki, Table 3): 2.4 nM
Ki (5-HT7R [2]; read-out: Binding affinity constant Ki, 5-HT7R, Table 1, [3H]LSD): 1.2 nM
Binding, SERT: inhibition threshold class (SERT [3]): MT (Missed threshold of 50% inhibition at 10 μM concentration)
Binding, D1: inhibition threshold class (D1R; [14]): MT (Missed threshold of 50% inhibition at 10 μM concentration)
Binding, D2: inhibition threshold class (D2R; 10 μM concentration): MT (Missed threshold of 50% inhibition at 10 μM concentration)
Binding, D3: inhibition threshold class (D3R; 10 μM concentration): MT (Missed threshold of 50% inhibition at 10 μM concentration)
Binding affinity constant pKi ± SEM, D4 (D4R; [3H]N-Methylspiperone, mean ± SEM, min 3 assays in triplicate): 6.34 ± 0.07
Ki (D4R; read-out: Binding affinity constant Ki, D4, [3H]N-Methylspiperone): 457 nM
Binding, D5: inhibition threshold class (D5R; [14]): MT (Missed threshold of 50% inhibition at 10 μM concentration)
Binding, NET: inhibition threshold class (NET): MT (Missed threshold of 50% inhibition at 10 μM concentration)
Binding, DAT: inhibition threshold class (DAT): MT (Missed threshold of 50% inhibition at 10 μM concentration)
cAMP Hill (h5-HT7A [4]): 1.3± 0.2
cAMP pEC50 (h5-HT7A [4]): 6.9±0.3
cAMP Emax % (h5-HT7A [4]; normalized to maximal serotonin effect): 82.8 ± 2.6%
EC50 (h5-HT7A [4]; read-out: cAMP EC50): 126 nM
β-arrestin Emax % (5-HT7R [5]; agonist mode, Tango): 78.7 ± 5.7%
β-arrestin Hill (5-HT7R [5]; agonist mode, Tango): 1.2 ± 0.1
β-arrestin pEC50 (5-HT7R [5]; agonist mode, Tango): 8.4 ± 0.1
EC50 (5-HT7R [5]; read-out: β-arrestin EC50, agonist mode, Tango): 3.98 nM
Times higher activity than 5-HT in the β-arrestin pathway (5-HT7R [5]; relative to 5-HT): over 31 times
Racemization of separated enantiomers [6]: No racemization

— PMC8942385 (Medicinal chemistry research : an international journal for …, 2021)
